Assay [1] is described as follows: In vitro inhibition of 5-alpha-dihydrotestosterone stimulated shionogi cell proliferation. Format: functional. To be noted: Mus musculus. In a few lines:
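Androgen-sensitive Shionogi mouse mammary carcinoma clone SEM-107 (passage 23) plated at 17400 cells/mL in MEM with 2% dextran-charcoal-treated FCS. Cells grew 13 days with medium changes every 3–4 days, then were methanol-fixed. DNA content was measured, and IC50 was fitted by weighted iterative nonlinear least squares.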

The target of assay [2] is T1, 3-oxo-5-alpha-steroid 4-dehydrogenase 1 (Homo sapiens, UniProt P18405).
T1 sequence (P18405 whole entry): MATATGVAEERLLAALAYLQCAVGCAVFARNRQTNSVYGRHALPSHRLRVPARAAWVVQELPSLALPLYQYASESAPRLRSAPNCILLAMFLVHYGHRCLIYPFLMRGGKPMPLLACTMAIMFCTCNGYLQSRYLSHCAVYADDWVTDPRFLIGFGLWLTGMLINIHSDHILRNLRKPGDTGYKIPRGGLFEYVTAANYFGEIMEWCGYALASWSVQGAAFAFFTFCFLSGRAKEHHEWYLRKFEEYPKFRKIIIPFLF
The assay can be described thus: In vitro inhibition of human tSteroid 5-alpha-reductase type I in transfected 293 cells using [3H]- delta4-Androstenedione as substrate. Format: cell-based, HEK293. In outline: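 Homogenate of 293 cells transfected with human type 1 cDNA was the enzyme source. Compounds in ethanol were diluted in 50 mM Tris-HCl pH 7.5 with 20% glycerol and 1 mM EDTA. Screening was at 1 and 0.1 μM, with 12-point IC50 curves (0.1–1000 nM) for actives. Reactions used [3H]androstenedione and 500 μM NADPH for 60 min at 37 °C, followed by ether extraction, TLC and counting of androstanedione as % of control.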

Assay [3] addresses T2, 3-oxo-5-alpha-steroid 4-dehydrogenase 2 (Homo sapiens, UniProt P31213).
T2 sequence (P31213 whole entry): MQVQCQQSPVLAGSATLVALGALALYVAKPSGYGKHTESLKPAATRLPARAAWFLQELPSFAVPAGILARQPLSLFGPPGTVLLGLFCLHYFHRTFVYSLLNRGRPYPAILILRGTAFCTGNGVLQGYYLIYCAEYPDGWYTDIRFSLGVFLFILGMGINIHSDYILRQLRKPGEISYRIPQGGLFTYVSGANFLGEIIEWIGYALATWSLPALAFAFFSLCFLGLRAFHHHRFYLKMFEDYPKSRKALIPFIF
The assay can be described thus: In vitro inhibition of human Steroid 5-alpha-reductase type 2 in transfected SW-13 cells using [3H]- delta4-Androstenedione as substrate. Format: cell-based. In outline:
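Homogenate of SW-13 cells transfected with human type II cDNA was the enzyme source. Compounds in ethanol were diluted in 50 mM Tris-HCl pH 7.5 with 20% glycerol and 1 mM EDTA. They were screened at 1 and 0.1 μM; those giving ≥50% inhibition at 1 μM were run at 12 concentrations, 0.1–1000 nM. Reactions used [3H]androstenedione and 500 μM NADPH for 60 min at 37 °C. Steroids were ether-extracted and TLC-separated, and androstanedione radioactivity was expressed as % of control.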

Assay [4] is described as follows: In vitro inhibition of 5-alpha-dihydrotestosterone stimulated shionogi cell proliferation; NA is not active. Format: functional, Mus musculus. In a few lines:
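Shionogi mouse mammary carcinoma clone SEM-107 (passage 23), plated at 17400 cells/mL in MEM with 2% charcoal-treated FCS. Grown 13 days with medium changed every 3–4 days. Methanol-fixed, DNA content measured. IC50 by weighted iterative nonlinear least-squares regression; means ± SEM.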

For assay [5], the target named is T2, 3-oxo-5-alpha-steroid 4-dehydrogenase 2. Description: In vitro inhibition of human Steroid 5-alpha-reductase type 2 in transfected SW-13 cells using [3H]- delta4-Androstenedione as substrate; NA is not active. Format: cell-based. In outline: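 Homogenate of SW-13 cells transfected with human type II cDNA. Compounds diluted in 50 mM Tris-HCl pH 7.5, 20% glycerol, 1 mM EDTA, first screened at 1 and 0.1 μM. Those reaching 50% inhibition at 1 μM were run at 12 levels, 0.1–1000 nM. Incubated with 5 nM [3H]androstenedione and 500 μM NADPH, 60 min, 37 °C. Ether extraction, TLC, androstanedione radioactivity as % of control.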

For assay [6], the target named is T1, 3-oxo-5-alpha-steroid 4-dehydrogenase 1. Description: In vitro inhibition of human Steroid 5-alpha-reductase type I in transfected 293 cells using [3H]- delta4-Androstenedione as substrate; NA is not active. Format: cell-based. To be noted: hek293. In outline:
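Homogenate of 293 cells transfected with human type 1 cDNA. Compounds diluted in 50 mM Tris-HCl pH 7.5, 20% glycerol, 1 mM EDTA, first screened at 1 and 0.1 μM. Those reaching 50% inhibition at 1 μM were run at 12 levels, 0.1–1000 nM. Incubated with 1 nM [3H]androstenedione and 500 μM NADPH, 60 min, 37 °C. Ether extraction, TLC, androstanedione radioactivity as % of control.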

The target is the same in assay [7]. Description: In vitro inhibition of human Steroid 5-alpha-reductase type I in transfected 293 cells using [3H]- delta4-Androstenedione as substrate. Format: cell-based, HEK293. In outline:
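Homogenate of 293 cells transfected with human type 1 5α-reductase cDNA was used as enzyme. Compounds were dissolved in ethanol and diluted in 50 mM Tris-HCl pH 7.5 with 20% glycerol and 1 mM EDTA. They were screened at 1 and 0.1 μM; those giving ≥50% inhibition at 1 μM were tested at 12 concentrations from 0.1 to 1000 nM. Incubation used [3H]androstenedione and 500 μM NADPH for 60 min at 37 °C, followed by ether extraction, TLC, and counting of androstanedione as % of control.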

Regarding `CC(C)(C)NC(=O)[C@H]1CCC2C3CCC4=C(Br)C(=O)CC[C@]4(C)C3CC[C@@]21C` (stereo partly specified), the IC50 in assay [1] amounted to 184 nM; in assay [2], 981 nM; in assay [3] it was 387 nM.

Regarding `CC(C)(C)NC(=O)[C@H]1CCC2C3CCC4=C(S)C(=O)CC[C@]4(C)C3CC[C@@]21C` (stereo partly specified), the IC50 worked out at 279 nM in assay [1], 709 nM in assay [2] and 437 nM in assay [3].

With `CC(C)(C)NC(=O)[C@H]1CCC2C3CCC4=C(O)C(=O)CC[C@]4(C)C3CC[C@@]21C` (stereo partly specified), the IC50 in assay [1] was 242 nM; in assay [2], above 1000 nM; in assay [3], 172 nM.

Consider `[3H]C1CC2=CC(=O)CC[C@]2(C)[C@H]2CC[C@]3(C)C(=O)CC[C@H]3[C@H]12` (stereo partly specified), for which the IC50 entry in assay [4] is “Not Active”; in assay [2], 2700 nM; in assay [3], 83.9 nM.

On to `CC(C)(O)C(=O)Nc1ccc([N+](=O)[O-])c(C(F)(F)F)c1` [HYDROXYFLUTAMIDE], for which the values for the IC50 in assay [1], in assay [5] and in assay [6] were 117 nM, “Not Active” and “Not Active”, respectively.

`CC(C)(C)NC(=O)[C@H]1CC[C@H]2[C@@H]3CC[C@H]4NC(=O)C=C[C@]4(C)[C@H]3CC[C@]12C` [FINASTERIDE]: the figures for the IC50 result in assay [4], in assay [3] and in assay [7] were “Not Active”, 8.47 nM and 218 nM, respectively.

Consider `CC(C)(C)NC(=O)[C@H]1CCC2C3CCC4=C(Cl)C(=O)CC[C@]4(C)C3CC[C@@]21C` (stereo partly specified), for which the IC50 is 170 nM in assay [1], above 1000 nM in assay [2] and 192 nM in assay [3].

Usually IC50 stands for the point on the concentration scale where inhibition reaches its midpoint. A higher IC50 goes with weaker potency.

The values are drawn from ChEMBL document CHEMBL1128573, “Synthesis and in vitro evaluation of 4-substituted N-(1,1-dimethylethyl)-3-oxo-4-androstene-17 beta-carboxamides as 5 alpha-reductase inhibitors and antiandrogens” (J Med Chem, 1995).
